In ChEMBL document CHEMBL2157922, “Synthesis and antifungal activity of diverse C-2 pyridinyl and pyridinylvinyl substituted quinolines” (2012):
In brackets after ≈: the same amount, converted by molar mass.

What was measured:
Cryptococcus neoformans [1] = assay: Antifungal activity against Cryptococcus neoformans IM 00319 after 48 hrs by broth microdilution technique; assay type: functional; conditions: IM 00319, 48 h
In short: (§1)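 C. neoformans was tested by 96-well RPMI-1640 microdilution, with DMSO-matched growth and sterility control wells. Plates were incubated 48 h at 30 °C in a moist, dark chamber and read at OD405. % inhibition = 100 − (CTW − SCW)/(GCW − SCW), in duplicate. For the clinical isolates, MIC80 and MIC50 are the lowest concentrations giving 80% and 50% inhibition.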

Candida albicans [2] = assay: Antifungal activity against Candida albicans CCC 130 after 24 hrs by broth microdilution technique; conditions: CCC 130, 24 h
Cryptococcus neoformans [3] = assay: Antifungal activity against Cryptococcus neoformans ATCC 32264 after 48 hrs by broth microdilution technique; assay type: functional; conditions: ATCC 32264, 48 h
In short: (§2)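 Yeasts were tested by CLSI broth microdilution in RPMI-1640 buffered to pH 7.0 with MOPS, with compound from 250 down to 0.98 in DMSO stocks. Trays were held at 30 °C in a moist, dark chamber. MIC100, the lowest concentration giving total visual inhibition against the growth control, was read by eye at 48 h.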

Candida albicans [4] = assay: Antifungal activity against Candida albicans CCC 127 after 48 hrs by broth microdilution technique; assay type: functional; conditions: CCC 127, 48 h
Candida albicans [5] = assay: Antifungal activity against Candida albicans CCC 126 after 48 hrs by broth microdilution technique; assay type: functional; conditions: CCC 126, 48 h
Aspergillus fumigatus = assay: Antifungal activity against Aspergillus fumigatus ATCC 26934 after 48 hrs by broth microdilution technique; assay type: functional; conditions: ATCC 26934, 48 h
In short: (§3)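 Moulds and dermatophytes were run by CLSI broth microdilution in MOPS-buffered RPMI-1640 at pH 7.0. Aspergillus was incubated at 30 °C and dermatophytes at 28–30 °C, in a moist, dark chamber. MIC100, the lowest concentration with no visible growth, was read visually at a time set by growth of the control fungus.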

Nannizzia gypsea = assay: Antifungal activity against Microsporum gypseum CCC 115 after 48 hrs by broth microdilution technique; assay type: functional; conditions: CCC 115, 48 h; in short: as §3
Pichia kudriavzevii = assay: Antifungal activity against Candida krusei CCC 117 after 48 hrs by broth microdilution technique; assay type: functional; conditions: CCC 117, 48 h
Candida albicans [6] = assay: Antifungal activity against Candida albicans CCC 128 after 48 hrs by broth microdilution technique; assay type: functional; conditions: CCC 128, 48 h
Cryptococcus neoformans [7] = assay: Antifungal activity against Cryptococcus neoformans IM 972751 after 48 hrs by broth microdilution technique; assay type: functional; conditions: IM 972751, 48 h; in short: as §1
[8] = system: Trichophyton mentagrophytes; assay: Antifungal activity against Trichophyton mentagrophytes ATCC 9972 after 48 hrs by broth microdilution technique; assay type: functional; conditions: ATCC 9972, 48 h; in short: as §3
Aspergillus flavus = assay: Antifungal activity against Aspergillus flavus ATCC 9170 after 48 hrs by broth microdilution technique; assay type: functional; conditions: ATCC 9170, 48 h; in short: as §3
Cryptococcus neoformans [9] = assay: Antifungal activity against Cryptococcus neoformans IM 972724 after 48 hrs by broth microdilution technique; assay type: functional; conditions: IM 972724, 48 h; in short: as §1
Candida albicans [10] = assay: Antifungal activity against Candida albicans ATCC 10231 at 7.8 ug/ml after 24 hrs; assay type: functional; conditions: ATCC 10231, 24 h
In short: (§4)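 C. albicans was grown in 96-well RPMI-1640 broth microdilution with compound wells diluted from DMSO stocks. Growth wells with matched DMSO and sterility wells were included. After 24 h at 30 °C in a moist, dark chamber, OD405 was read. % inhibition = 100 − (CTW − SCW)/(GCW − SCW) OD, done in duplicate.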

Trichophyton rubrum = assay: Antifungal activity against Trichophyton rubrum CCC 113 after 48 hrs by broth microdilution technique; assay type: functional; conditions: CCC 113, 48 h
Cryptococcus neoformans [11] = assay: Antifungal activity against Cryptococcus neoformans IM 983036 after 48 hrs by broth microdilution technique; assay type: functional; conditions: IM 983036, 48 h; in short: as §1
Saccharomyces cerevisiae = assay: Antifungal activity against Saccharomyces cerevisiae ATCC 9763 after 48 hrs by broth microdilution technique; assay type: functional; conditions: ATCC 9763, 48 h; in short: as §2
Candida albicans [12] = assay: Antifungal activity against Candida albicans CCC 129 after 48 hrs by broth microdilution technique; assay type: functional; conditions: CCC 129, 48 h
Cryptococcus neoformans [13] = assay: Antifungal activity against Cryptococcus neoformans ATCC 32264 at 31.2 ug/ml after 48 hrs; assay type: functional; conditions: ATCC 32264, 48 h; in short: as §1
Candida parapsilosis = assay: Antifungal activity against Candida parapsilosis CCC 124 after 48 hrs by broth microdilution technique; assay type: functional; conditions: Lodderomyces parapsilosis, CCC 124, 48 h
Nakaseomyces glabratus = assay: Antifungal activity against Candida glabrata CCC 115 after 48 hrs by broth microdilution technique; assay type: functional; conditions: CCC 115, 48 h
Cryptococcus neoformans [14] = assay: Antifungal activity against Cryptococcus neoformans IM 983040 after 48 hrs by broth microdilution technique; assay type: functional; conditions: IM 983040, 48 h; in short: as §1
Candida tropicalis = assay: Antifungal activity against Candida tropicalis CCC 131 after 48 hrs by broth microdilution technique; assay type: functional; conditions: CCC 131, 48 h
Candida albicans [15] = assay: Antifungal activity against Candida albicans CCC 125 after 48 hrs by broth microdilution technique; assay type: functional; conditions: CCC 125, 48 h
Aspergillus niger = assay: Antifungal activity against Aspergillus niger ATCC 9029 after 48 hrs by broth microdilution technique; assay type: functional; conditions: ATCC 9029, 48 h; in short: as §3
Candida albicans [16] = assay: Antifungal activity against Candida albicans CCC 130 after 48 hrs by broth microdilution technique; assay type: functional; conditions: CCC 130, 48 h
Candida albicans [17] = assay: Antifungal activity against Candida albicans ATCC 10231 at 31.2 ug/ml after 24 hrs; assay type: functional; conditions: ATCC 10231, 24 h; in short: as §4
Candida albicans [18] = assay: Antifungal activity against Candida albicans ATCC 10231 at 15.6 ug/ml after 24 hrs; assay type: functional; conditions: ATCC 10231, 24 h; in short: as §4
Candida albicans [19] = assay: Antifungal activity against Candida albicans ATCC 10231 after 48 hrs by broth microdilution technique; assay type: functional; conditions: ATCC 10231, 48 h; in short: as §2
Cryptococcus neoformans [20] = assay: Antifungal activity against Cryptococcus neoformans IM 042074 after 48 hrs by broth microdilution technique; assay type: functional; conditions: IM 042074, 48 h; in short: as §1

MIC50 (Cryptococcus neoformans [1]): 7.8 µg/mL (≈ 33.6 µM)
MIC80 (Cryptococcus neoformans [1]): 31.2 µg/mL (≈ 134 µM)
MIC50 (Candida albicans [2]): 7.8 µg/mL (≈ 33.6 µM)
MIC (Cryptococcus neoformans [3]): 62 µg/mL (≈ 267 µM)
MIC50 (Cryptococcus neoformans [3]): 15.6 µg/mL (≈ 67.2 µM)
MIC80 (Cryptococcus neoformans [3]): 31.2 µg/mL (≈ 134 µM)
MIC50 (Candida albicans [4]): 15.6 µg/mL (≈ 67.2 µM)
MIC80 (Candida albicans [4]): 15.6 µg/mL (≈ 67.2 µM)
MIC50 (Candida albicans [5]): 15.6 µg/mL (≈ 67.2 µM)
MIC80 (Candida albicans [5]): 31.2 µg/mL (≈ 134 µM)
MIC (Aspergillus fumigatus): 125 µg/mL (≈ 538 µM)
MIC (Nannizzia gypsea): 31 µg/mL (≈ 133 µM)
MIC50 (Pichia kudriavzevii): 15.6 µg/mL (≈ 67.2 µM)
MIC80 (Pichia kudriavzevii): 31.2 µg/mL (≈ 134 µM)
MIC50 (Candida albicans [6]): 7.8 µg/mL (≈ 33.6 µM)
MIC80 (Candida albicans [6]): 15.6 µg/mL (≈ 67.2 µM)
MIC50 (Cryptococcus neoformans [7]): 3.9 µg/mL (≈ 16.8 µM)
MIC80 (Cryptococcus neoformans [7]): 31.2 µg/mL (≈ 134 µM)
MIC [8]: 31 µg/mL (≈ 133 µM)
MIC (Aspergillus flavus): 125 µg/mL (≈ 538 µM)
MIC50 (Cryptococcus neoformans [9]): 7.8 µg/mL (≈ 33.6 µM)
MIC80 (Cryptococcus neoformans [9]): 31.2 µg/mL (≈ 134 µM)
MIC (Trichophyton rubrum): 31 µg/mL (≈ 133 µM)
MIC50 (Cryptococcus neoformans [11]): 7.8 µg/mL (≈ 33.6 µM)
MIC80 (Cryptococcus neoformans [11]): 31.2 µg/mL (≈ 134 µM)
MIC (Saccharomyces cerevisiae): 62 µg/mL (≈ 267 µM)
MIC50 (Candida albicans [12]): 15.6 µg/mL (≈ 67.2 µM)
MIC80 (Candida albicans [12]): 31.2 µg/mL (≈ 134 µM)
MIC50 (Candida parapsilosis): 7.8 µg/mL (≈ 33.6 µM)
MIC80 (Candida parapsilosis): 31.2 µg/mL (≈ 134 µM)
MIC50 (Nakaseomyces glabratus): 31.2 µg/mL (≈ 134 µM)
MIC80 (Nakaseomyces glabratus): 62.5 µg/mL (≈ 269 µM)
MIC50 (Cryptococcus neoformans [14]): 7.8 µg/mL (≈ 33.6 µM)
MIC80 (Cryptococcus neoformans [14]): 31.2 µg/mL (≈ 134 µM)
MIC50 (Candida tropicalis): 31.2 µg/mL (≈ 134 µM)
MIC80 (Candida tropicalis): 62.5 µg/mL (≈ 269 µM)
MIC50 (Candida albicans [15]): 7.8 µg/mL (≈ 33.6 µM)
MIC80 (Candida albicans [15]): 15.6 µg/mL (≈ 67.2 µM)
MIC (Aspergillus niger): 125 µg/mL (≈ 538 µM)
MIC80 (Candida albicans [16]): 15.6 µg/mL (≈ 67.2 µM)
MIC (Candida albicans [19]): 62 µg/mL (≈ 267 µM)
MIC50 (Candida albicans [19]): 7.8 µg/mL (≈ 33.6 µM)
MIC80 (Candida albicans [19]): 15.6 µg/mL (≈ 67.2 µM)
MIC50 (Cryptococcus neoformans [20]): 3.9 µg/mL (≈ 16.8 µM)
MIC80 (Cryptococcus neoformans [20]): 31.2 µg/mL (≈ 134 µM)
SMILES: C(=C\c1ccc2ccccc2n1)/c1ccncc1
MFC (Cryptococcus neoformans [3]): 125 µg/mL (≈ 538 µM)
MFC (Aspergillus fumigatus): 250 µg/mL (≈ 1080 µM)
MFC (Nannizzia gypsea): 125 µg/mL (≈ 538 µM)
MFC [8]: 125 µg/mL (≈ 538 µM)
MFC (Aspergillus flavus): 250 µg/mL (≈ 1080 µM)
inhibition at 7.8 µg/mL (Candida albicans [10]): 50%
MFC (Trichophyton rubrum): 125 µg/mL (≈ 538 µM)
MFC (Saccharomyces cerevisiae): 250 µg/mL (≈ 1080 µM)
inhibition at 31.2 µg/mL (Cryptococcus neoformans [13]): 80%
MFC (Aspergillus niger): > 250 µg/mL
inhibition at 31.2 µg/mL (Candida albicans [17]): 80%
inhibition at 15.6 µg/mL (Candida albicans [18]): 80%
MFC (Candida albicans [19]): 250 µg/mL (≈ 1080 µM)
